# Results as given in PubChem BioAssay.
# The source made the active and inactive calls.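 Rule for the calls, unless noted: active = viability at or below 30% in both replicate assays; inconclusive = viability at or below 30% in just one of the two assays; inactive = the rest.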
# How the values were obtained:
# [1] = reducers of endogenous Her2 protein level, primary screen, SKBR3 breast tumor cells, AlphaScreen, ATP viability (AID 461;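 active = Her2 level under about 52% in both replicate screens, with viability over 70% of control, limit read from the data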;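 for Her2 level: lower value means less Her2 protein in the cells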;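 for viability: percent of carrier control wells set as 100% viability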); conditions: 18-24 h, measured here: SKBR3 viability, ATP luminescence, at 10 µM
# [2] = molecular target: Receptor tyrosine-protein kinase erbB-2 (Homo sapiens) (UniProt P04626); test: as above; conditions: 18-24 h, at 10 µM, stronger effect = lower value
# [3] = SK-BR-3 cell growth inhibitors, pilot screen, 24 h, human (AID 572;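 active = viability at or below 10% of carrier control in both of two separate runs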;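 note: compound exposure lasted between 18 and 24 h rather than exactly 24 h; 100% = carrier-treated control wells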); conditions: SK-BR-3 viability, CellTiter-Glo luminescence, at 10 µM, stronger effect = lower value
# [4] = HUVEC growth inhibition – cell-based, human, primary screen (AID 575); conditions: HUVEC proliferation, CellTiter-Glo luminescence, 72 h; at 10 µM; stronger effect = lower value;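 note: 100% = median of untreated cell wells with 0.1% DMSO on each plate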
# Summary of the method: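 Assay system: Primary human umbilical vein endothelial cells | Quantity: 1250 cells per well | Medium: Supplemented EBM, 2% fetal bovine serum | Detection: CellTiter-Glo luminescence measuring cellular ATP | Read-out: % viability vs DMSO wells | Plate: Collagen-coated 384-well format | Times: 72 h exposure, 37 °C, 5% CO2, 30 min RT equilibration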
# [5] = growth inhibitors of H69AR lung tumor, primary screen, human, duplicate replicates (AID 580;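 active = viability at or under a set limit in both replicates, limit being median viability minus 3 SD, cut at about 48% in these data, passing the limit was not always enough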;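 note: 100% = mean luminescence of untreated wells and 0% = no signal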); conditions: H69AR lung tumor cells viability, ATP luminescence, 72 h; at 10 µM; stronger effect = lower value
# [6] = reversal of MRP1-mediated doxorubicin resistance, pilot screen, H69AR cells, doxorubicin co-treatment (AID 601;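 active = viability loss from added drug above about 55%, and viability with drug at most 40%, in both replicates, limit read from the data, passing the limit was not always enough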); conditions: CellTiter-Glo, 72 h, at 10 µM; for differential viability (reversal): stronger effect = higher value
# [7] = 384-well plate pilot, post-Golgi transport modulator project, inhibition of yeast transport mutant growth (AID 636; in the data active = inhibition above about 31%); conditions: absorbance 615 nm, about 18 h, stronger effect = higher value
# [8] = growth suppression of yeast trafficking mutant, preliminary HTS, modulators of trafficking downstream of Golgi apparatus project, 1536-format plate, OD 615 nm (AID 637; in the data active = inhibition above about 30%); conditions: yeast transport mutant growth, absorbance 615 nm, 18 h; stronger effect = higher value
# [9] = H69AR cells + 2 uM doxorubicin, measured here: viability with 2 uM doxorubicin, stronger effect = lower value
# [10] = H69AR cells, compound alone cytotoxicity
# Chain of Receptor tyrosine-protein kinase erbB-2 (Homo sapiens) (P04626 whole entry, looked up): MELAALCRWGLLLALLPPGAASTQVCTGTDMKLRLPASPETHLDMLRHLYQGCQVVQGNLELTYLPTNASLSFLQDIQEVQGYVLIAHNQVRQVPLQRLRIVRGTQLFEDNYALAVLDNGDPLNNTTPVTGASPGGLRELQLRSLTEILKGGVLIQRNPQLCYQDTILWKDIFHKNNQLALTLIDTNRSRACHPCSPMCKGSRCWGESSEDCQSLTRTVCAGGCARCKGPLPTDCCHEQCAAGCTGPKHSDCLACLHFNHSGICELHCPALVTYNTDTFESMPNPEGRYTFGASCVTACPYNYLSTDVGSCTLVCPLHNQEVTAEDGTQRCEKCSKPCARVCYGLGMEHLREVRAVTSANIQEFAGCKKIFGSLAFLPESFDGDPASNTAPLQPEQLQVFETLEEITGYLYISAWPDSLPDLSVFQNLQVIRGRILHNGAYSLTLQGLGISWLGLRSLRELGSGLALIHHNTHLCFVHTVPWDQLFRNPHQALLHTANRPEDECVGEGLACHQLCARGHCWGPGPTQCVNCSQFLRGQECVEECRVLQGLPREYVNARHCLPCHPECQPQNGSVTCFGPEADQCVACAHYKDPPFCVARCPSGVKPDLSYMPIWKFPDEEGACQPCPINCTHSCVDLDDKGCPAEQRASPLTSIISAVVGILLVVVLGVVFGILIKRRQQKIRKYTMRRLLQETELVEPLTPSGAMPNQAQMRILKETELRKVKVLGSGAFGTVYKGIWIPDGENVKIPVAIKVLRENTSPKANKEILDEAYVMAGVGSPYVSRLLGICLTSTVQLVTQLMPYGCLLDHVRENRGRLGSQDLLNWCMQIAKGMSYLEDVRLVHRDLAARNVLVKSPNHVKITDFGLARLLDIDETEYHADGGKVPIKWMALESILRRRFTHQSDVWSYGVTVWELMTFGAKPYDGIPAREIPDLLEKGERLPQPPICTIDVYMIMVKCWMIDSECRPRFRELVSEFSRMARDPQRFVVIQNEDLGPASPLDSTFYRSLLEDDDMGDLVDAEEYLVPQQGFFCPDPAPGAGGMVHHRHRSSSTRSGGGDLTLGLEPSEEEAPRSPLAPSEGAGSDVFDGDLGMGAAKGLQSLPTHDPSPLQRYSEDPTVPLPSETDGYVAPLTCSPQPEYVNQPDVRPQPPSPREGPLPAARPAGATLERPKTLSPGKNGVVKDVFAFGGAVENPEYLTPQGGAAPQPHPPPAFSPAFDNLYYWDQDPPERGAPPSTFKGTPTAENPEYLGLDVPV
smiles,measurement,setting,value
Cc1ccccc1C(=O)NC1CCN(CC(=O)Nc2nccs2)CC1,viability,[1],92.5%
same,Her2 level,[2],96% (inactive)
same,viability,[3],92.5% (inactive)
same,viability,[4],88.8% (inactive)
same,viability,[5],97.8% (inactive)
same,differential viability (reversal),[6]; H69AR cells + 2 uM doxorubicin,11.6% (inactive)
same,viability,[6]; [9],86.2%
same,viability,[6]; [10],97.8%
same,inhibition,[7],-0.67% (inactive)
same,inhibition,[8],5.08% (inactive)
CCOC(=O)c1cccc(NC(=O)c2ccco2)c1,viability,[1],95.5%
same,Her2 level,[2],92.5% (inactive)
same,viability,[3],95.5% (inactive)
same,viability,[4],114% (inactive)
same,viability,[5],91.9% (inactive)
same,differential viability (reversal),[6]; H69AR cells + 2 uM doxorubicin,3.72% (inactive)
same,viability,[6]; [9],88.1%
same,viability,[6]; [10],91.9%
same,inhibition,[7],-0.77% (inactive)
same,inhibition,[8],-1.17% (inactive)
CCOc1ccc(Oc2nc(Nc3ccc(C)cc3)nc(N(C)C)n2)nn1,viability,[1],85.5%
same,Her2 level,[2],92% (inactive)
same,viability,[3],85.5% (inactive)
same,viability,[4],89.3% (inactive)
same,viability,[5],95.3% (inactive)
same,differential viability (reversal),[6]; H69AR cells + 2 uM doxorubicin,11.3% (inactive)
same,viability,[6]; [9],84%
same,viability,[6]; [10],95.3%
same,inhibition,[7],-4.19% (inactive)
same,inhibition,[8],1.97% (inactive)
CCOC(=O)N1CCC(N2CC34C=CC(O3)C(C(=O)O)C4C2=O)CC1 (stereo not given),viability,[1],102%
same,Her2 level,[2],99.5% (inactive)
same,viability,[3],102% (inactive)
same,viability,[4],92.4% (inactive)
same,viability,[5],100% (inactive)
same,differential viability (reversal),[6]; H69AR cells + 2 uM doxorubicin,18.3% (inactive)
same,viability,[6]; [9],81.8%
same,viability,[6]; [10],100%
same,inhibition,[7],-3.73% (inactive)
same,inhibition,[8],-4.26% (inactive)
CCn1c(SCC(=O)Nc2nnc(C)s2)nnc1-c1ccncc1,viability,[1],112%
same,Her2 level,[2],76% (inactive)
same,viability,[3],112% (inactive)
same,viability,[4],107% (inactive)
same,viability,[5],95.5% (inactive)
same,differential viability (reversal),[6]; H69AR cells + 2 uM doxorubicin,4.15% (inactive)
same,viability,[6]; [9],91.4%
same,viability,[6]; [10],95.5%
same,inhibition,[7],-7.43% (inactive)
same,inhibition,[8],6.17% (inactive)
CCN(CC)S(=O)(=O)c1ccc(S(=O)(=O)N(Cc2ccccn2)Cc2ccco2)cc1,viability,[1],94%
same,Her2 level,[2],94.5% (inactive)
same,viability,[3],94% (inactive)
same,viability,[4],90.6% (inactive)
same,viability,[5],91% (inactive)
same,differential viability (reversal),[6]; H69AR cells + 2 uM doxorubicin,-0.185% (inactive)
same,viability,[6]; [9],91.2%
same,viability,[6]; [10],91%
same,inhibition,[7],-2.03% (inactive)
same,inhibition,[8],3.02% (inactive)
Cc1nc(SCC(=O)N2CCC(C(N)=O)CC2)n[nH]1,viability,[1],94.5%
same,Her2 level,[2],108% (inactive)
same,viability,[3],94.5% (inactive)
same,viability,[4],109% (inactive)
same,viability,[5],95.5% (inactive)
same,differential viability (reversal),[6]; H69AR cells + 2 uM doxorubicin,3.98% (inactive)
same,viability,[6]; [9],91.6%
same,viability,[6]; [10],95.5%
same,inhibition,[7],-6.32% (inactive)
same,inhibition,[8],1.45% (inactive)
COc1ccccc1-c1noc(-c2cccnc2)n1,viability,[1],94%
same,Her2 level,[2],102% (inactive)
same,viability,[3],94% (inactive)
same,viability,[4],117% (inactive)
same,viability,[5],92.3% (inactive)
same,differential viability (reversal),[6]; H69AR cells + 2 uM doxorubicin,0.91% (inactive)
same,viability,[6]; [9],91.4%
same,viability,[6]; [10],92.3%
same,inhibition,[7],-2.89% (inactive)
same,inhibition,[8],-0.66% (inactive)
CCN(CC)S(=O)(=O)c1ccc(C(=O)Oc2ccc3c(c2)OCO3)cc1,viability,[1],101%
same,Her2 level,[2],84% (inactive)
same,viability,[3],101% (inactive)
same,viability,[4],86.6% (inactive)
same,viability,[5],90.5% (inactive)
same,differential viability (reversal),[6]; H69AR cells + 2 uM doxorubicin,4.36% (inactive)
same,viability,[6]; [9],86.1%
same,viability,[6]; [10],90.5%
same,inhibition,[7],-5.53% (inactive)
same,inhibition,[8],-4.13% (inactive)
CCOC(=O)CSc1nc2c(c(-c3ccc(C)o3)c1C#N)CCCC2,viability,[1],89.5%
same,Her2 level,[2],88.5% (inactive)
same,viability,[3],89.5% (inactive)
same,viability,[4],65.8% (inactive)
same,viability,[5],73.8% (inactive)
same,differential viability (reversal),[6]; H69AR cells + 2 uM doxorubicin,6.76% (inactive)
same,viability,[6]; [9],67%
same,viability,[6]; [10],73.8%
same,inhibition,[7],0.26% (inactive)
same,inhibition,[8],-2.46% (inactive)
COC(=O)C1=CN(C(C)C)C=C(C(=O)OC)C1c1cc2c(cc1Br)OCO2,viability,[1],92.5%
same,Her2 level,[2],87.5% (inactive)
same,viability,[3],92.5% (inactive)
same,viability,[4],74% (inactive)
same,viability,[5],85.4% (inactive)
same,differential viability (reversal),[6]; H69AR cells + 2 uM doxorubicin,9.5% (inactive)
same,viability,[6]; [9],75.9%
same,viability,[6]; [10],85.4%
same,inhibition,[7],-1.47% (inactive)
same,inhibition,[8],-4.29% (inactive)
COc1ccccc1OCc1ccc(C(=O)NC(C)(C)C)o1,viability,[1],83%
same,Her2 level,[2],102% (inactive)
same,viability,[3],83% (inactive)
same,viability,[4],94.2% (inactive)
same,viability,[5],95.4% (inactive)
same,differential viability (reversal),[6]; H69AR cells + 2 uM doxorubicin,14.6% (inactive)
same,viability,[6]; [9],80.9%
same,viability,[6]; [10],95.4%
same,inhibition,[7],1.71% (inactive)
same,inhibition,[8],-5.82% (inactive)
Cc1nc(/N=C\N(C)C)sc1C(=O)Nc1ccccc1,viability,[1],93%
same,Her2 level,[2],82% (inactive)
same,viability,[3],93% (inactive)
same,viability,[4],100% (inactive)
same,viability,[5],96.2% (inactive)
same,differential viability (reversal),[6]; H69AR cells + 2 uM doxorubicin,1.87% (inactive)
same,viability,[6]; [9],94.3%
same,viability,[6]; [10],96.2%
same,inhibition,[7],-5.81% (inactive)
same,inhibition,[8],-8% (inactive)
O=C(c1ccc(Cl)c(Cl)c1)N1CCOCC1,viability,[1],102%
same,Her2 level,[2],103% (inactive)
same,viability,[3],102% (inactive)
same,viability,[4],91.7% (inactive)
same,viability,[5],92.3% (inactive)
same,differential viability (reversal),[6]; H69AR cells + 2 uM doxorubicin,-5.39% (inactive)
same,viability,[6]; [9],97.7%
same,viability,[6]; [10],92.3%
same,inhibition,[7],-0.66% (inactive)
same,inhibition,[8],-10.8% (inactive)
CCOC(=O)c1c(-c2cccs2)csc1NC(=O)CCCC(=O)O,viability,[1],110%
same,Her2 level,[2],87% (inactive)
same,viability,[3],110% (inactive)
same,viability,[4],78.3% (inactive)
same,viability,[5],83.4% (inactive)
same,differential viability (reversal),[6]; H69AR cells + 2 uM doxorubicin,1.06% (inactive)
same,viability,[6]; [9],82.4%
same,viability,[6]; [10],83.4%
same,inhibition,[7],-5.79% (inactive)
same,inhibition,[8],-3.27% (inactive)
